Experimental data: ChEMBL document CHEMBL1221390, “Withaferin A, a cytotoxic steroid from Vassobia breviflora, induces apoptosis in human head and neck squamous cell carcinoma” (J Nat Prod, 2010)
Calls of active or inactive are those of the source. No cut-off for these calls is given here.

Experiments:
[1] = Induction of cell cycle arrest in human JMAR cells assessed as accumulation at subG0 phase at 3 uM after 24 hrs by flow cytometry; assay type: functional
How it was run: (§1)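 Treated 24 h with 3.0 μM or DMSO vehicle. Cells trypsinized; 1×10⁶ washed in 0.9% NaCl and fixed 30 min at room temperature in cold 70% ethanol/0.9% NaCl. Stained with PI (50 μg/mL in PBS) 30 min, then DNase-free RNase (1 mg/mL) 30 min. Phase distribution (sub-G0, G0/G1, S, G2/M) by flow cytometry.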

[2] = Induction of cell cycle arrest in human MDA1986 cells assessed as accumulation at subG0 phase at 3 uM after 24 hrs by flow cytometry; assay type: functional; how it was run: as §1
[3] = Induction of apoptosis in human JHU011 cells assessed as early apoptotic cells at 5 uM after 24 hrs by FITC-conjugated annexin V and propidium iodide staining-based flow cytometry; assay type: functional
How it was run: (§2)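 Cells given 5.0 μM for 24 h, harvested, and co-stained at 1×10⁶ cells/mL with annexin V-FITC and PI. Annexin binding buffer added before flow cytometry. Annexin V only scored as early apoptosis, annexin V+PI as late apoptosis, PI only as necrosis. Triplicate; t-test.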

JHU011 [4] = test: Induction of apoptosis in human JHU011 cells assessed as mild increase in late apoptotic cells at 5 uM after 24 hrs by FITC-conjugated annexin V and propidium iodide staining-based flow cytometry; assay type: functional, cell-based; how it was run: as §2
JHU011 [5] = test: Induction of apoptosis in human JHU011 cells assessed as increase in non-viable necrotic cells at 5 uM after 24 hrs by FITC-conjugated annexin V and propidium iodide staining-based flow cytometry; assay type: functional, cell-based; how it was run: as §2
JMAR [6] = test: Induction of apoptosis in human JMAR cells assessed as increase in early apoptotic cells at 5 uM after 24 hrs by FITC-conjugated annexin V and propidium iodide staining-based flow cytometry; assay type: functional, cell-based; how it was run: as §2
JMAR [7] = test: Induction of apoptosis in human JMAR cells assessed as increase in late apoptotic cells at 5 uM after 24 hrs by FITC-conjugated annexin V and propidium iodide staining-based flow cytometry; assay type: functional, cell-based; how it was run: as §2
JMAR [8] = test: Induction of apoptosis in human JMAR cells assessed as increase in non-viable necrotic cells at 5 uM after 24 hrs by FITC-conjugated annexin V and propidium iodide staining-based flow cytometry; assay type: functional, cell-based; how it was run: as §2
UM-SCC2 [9] = test: Induction of apoptosis in human UM-SCC2 cells assessed as increase in early apoptotic cells at 5 uM after 24 hrs by FITC-conjugated annexin V and propidium iodide staining-based flow cytometry; assay type: functional, cell-based; how it was run: as §2
UM-SCC2 [10] = test: Induction of apoptosis in human UM-SCC2 cells assessed as increase in late apoptotic cells at 5 uM after 24 hrs by FITC-conjugated annexin V and propidium iodide staining-based flow cytometry; assay type: functional, cell-based; how it was run: as §2
UM-SCC2 [11] = test: Induction of apoptosis in human UM-SCC2 cells assessed as increase in late non-viable necrotic cells at 5 uM after 24 hrs by FITC-conjugated annexin V and propidium iodide staining-based flow cytometry; assay type: functional, cell-based; how it was run: as §2
JHU011 [12] = test: Induction of apoptosis in human JHU011 cells assessed as decrease in procaspase-3 level at 1 to 6 uM after 24 hrs by Western blot analysis; assay type: functional, cell-based
How it was run: (§3)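 Cells exposed to increasing concentrations for 24 h, lysed in NP-40/Tris pH 7.5 buffer with protease inhibitors, NaF and orthovanadate. Equal protein run on SDS-PAGE, transferred to nitrocellulose. Probed overnight at 4 °C for uncleaved caspase 3 (pro-form) and uncleaved/cleaved PARP; HRP secondary 1 h at room temperature.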

JHU011 [13] = test: Induction of apoptosis in human JHU011 cells assessed as induction of PRAP cleavage after 24 hrs by Western blot analysis; assay type: functional, cell-based; how it was run: as §3
JMAR [14] = test: Induction of apoptosis in human JMAR cells assessed as decrease in procaspase-3 level at 1 to 6 uM after 24 hrs by Western blot analysis; assay type: functional, cell-based; how it was run: as §3
JMAR [15] = test: Induction of apoptosis in human JMAR cells assessed as induction of PRAP cleavage after 24 hrs by Western blot analysis; assay type: functional, cell-based; how it was run: as §3
UM-SCC2 [16] = test: Induction of apoptosis in human UM-SCC2 cells assessed as decrease in procaspase-3 level at 1 to 6 uM after 24 hrs by Western blot analysis; assay type: functional, cell-based; how it was run: as §3
UM-SCC2 [17] = test: Induction of apoptosis in human UM-SCC2 cells assessed as induction of PRAP cleavage after 24 hrs by Western blot analysis; assay type: functional, cell-based; how it was run: as §3
Homo sapiens [18] = organism: Homo sapiens; test: Induction of apoptosis in human MDA1986 cells assessed as decrease in procaspase-3 level at 1 to 6 uM after 24 hrs by Western blot analysis; assay type: functional, cell-based; how it was run: as §3
Homo sapiens [19] = organism: Homo sapiens; test: Induction of apoptosis in human MDA1986 cells assessed as induction of PRAP cleavage at 1 to 6 uM after 24 hrs by Western blot analysis; assay type: functional, cell-based; how it was run: as §3
[20] = molecular target: RAC-alpha serine/threonine-protein kinase (Homo sapiens) (UniProt P31749); test: Inhibition of Akt phosphorylation in human JHU011 cells after 24 hrs by Western blot analysis; assay type: cell-based
RAC-alpha serine/threonine-protein kinase (Homo sapiens), sequence (P31749 whole entry): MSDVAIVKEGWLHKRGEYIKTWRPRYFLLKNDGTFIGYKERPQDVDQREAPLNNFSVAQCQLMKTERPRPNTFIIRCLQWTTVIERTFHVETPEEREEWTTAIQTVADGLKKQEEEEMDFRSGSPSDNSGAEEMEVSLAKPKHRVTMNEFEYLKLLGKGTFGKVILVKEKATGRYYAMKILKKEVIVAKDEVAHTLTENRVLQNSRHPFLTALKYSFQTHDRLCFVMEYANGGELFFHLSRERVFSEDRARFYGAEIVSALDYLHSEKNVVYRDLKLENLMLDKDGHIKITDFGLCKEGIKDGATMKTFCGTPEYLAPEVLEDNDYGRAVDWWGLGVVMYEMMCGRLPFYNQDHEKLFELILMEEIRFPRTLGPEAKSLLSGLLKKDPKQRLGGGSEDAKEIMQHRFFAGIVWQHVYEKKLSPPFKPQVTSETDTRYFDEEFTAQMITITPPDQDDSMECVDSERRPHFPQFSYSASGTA
How it was run: (§4)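 Increasing concentrations for 24 h. NP-40 lysates (with NaF and orthovanadate) cleared at 14,000 × g, equal protein separated by SDS-PAGE and blotted. Probed for phospho-Akt (Ser473), total Akt, phospho-ERK1/2 and total ERK; β-actin loading control. Primary antibody overnight at 4 °C, HRP secondary 1 h.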

[21] = molecular target: RAC-alpha serine/threonine-protein kinase (Homo sapiens) (UniProt P31749); test: Inhibition of Akt phosphorylation in human UM-SCC2 cells after 24 hrs by Western blot analysis; assay type: cell-based; how it was run: as §4
[22] = molecular target: RAC-alpha serine/threonine-protein kinase (Homo sapiens) (UniProt P31749); test: Inhibition of Akt phosphorylation in human MDA1986 cells after 24 hrs by Western blot analysis; assay type: cell-based; how it was run: as §4
[23] = molecular target: RAC-alpha serine/threonine-protein kinase (Homo sapiens) (UniProt P31749); test: Inhibition of Akt phosphorylation in human JMAR cells after 24 hrs by Western blot analysis; assay type: cell-based; how it was run: as §4
[24] = molecular target: RAC-alpha serine/threonine-protein kinase (Homo sapiens) (UniProt P31749); test: Inhibition of Akt in human MDA1986 cells assessed as highest required for enzyme activity after 24 hrs by Western blot analysis; assay type: cell-based; how it was run: as §4

inhibition [20]: Dose-dependent effect
inhibition [21]: Dose-dependent effect
inhibition [22]: Dose-dependent effect
inhibition [23]: Dose-dependent effect
Activity [24]: 2.5 µM
SMILES: CC1=C(CO)C(=O)O[C@@H]([C@@H](C)[C@H]2CC[C@H]3[C@@H]4C[C@H]5O[C@]56[C@@H](O)C=CC(=O)[C@]6(C)[C@H]4CC[C@]23C)C1 [WITHAFERIN A]
Activity [1]: 12%
Activity [2]: 8%
Activity [3]: 14.8%
Activity (JHU011 [4]): Active
Activity (JHU011 [5]): inactive
Activity (JMAR [6]): Active
Activity (JMAR [7]): Active
Activity (JMAR [8]): Active
Activity (UM-SCC2 [9]): Active
Activity (UM-SCC2 [10]): Active
Activity (UM-SCC2 [11]): Active
Activity (JHU011 [12]): Active
Activity (JHU011 [13]): Dose-dependent effect
Activity (JMAR [14]): Active
Activity (JMAR [15]): Dose-dependent effect
Activity (UM-SCC2 [16]): Active
Activity (UM-SCC2 [17]): Dose-dependent effect
Activity (Homo sapiens [18]): Active
Activity (Homo sapiens [19]): Active
